target: T1, Myelin-associated glycoprotein (Homo sapiens, UniProt P20916); test: Binding affinity to human IgG Fc-domain tagged MAG N-terminal domain expressed in CHO cells by surface plasmon resonance
T1 sequence (P20916 whole entry): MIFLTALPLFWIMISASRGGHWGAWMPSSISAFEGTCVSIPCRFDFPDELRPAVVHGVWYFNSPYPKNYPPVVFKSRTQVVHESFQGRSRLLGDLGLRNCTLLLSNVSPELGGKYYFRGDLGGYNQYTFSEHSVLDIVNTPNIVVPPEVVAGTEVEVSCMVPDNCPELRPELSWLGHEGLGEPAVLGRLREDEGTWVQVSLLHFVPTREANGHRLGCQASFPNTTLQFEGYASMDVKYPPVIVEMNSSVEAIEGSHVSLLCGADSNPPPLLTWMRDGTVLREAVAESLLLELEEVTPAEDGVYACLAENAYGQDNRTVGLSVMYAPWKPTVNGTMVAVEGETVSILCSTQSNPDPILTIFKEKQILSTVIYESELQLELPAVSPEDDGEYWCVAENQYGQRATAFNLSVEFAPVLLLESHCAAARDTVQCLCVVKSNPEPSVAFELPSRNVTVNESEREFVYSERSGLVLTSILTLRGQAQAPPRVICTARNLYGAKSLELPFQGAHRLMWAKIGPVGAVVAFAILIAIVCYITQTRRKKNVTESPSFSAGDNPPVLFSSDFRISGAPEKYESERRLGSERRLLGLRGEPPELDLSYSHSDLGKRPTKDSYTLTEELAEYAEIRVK
Summary of the method: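 Fc-MAGd1-3 (three N-terminal MAG domains fused to human IgG Fc, CHO-expressed, protein A-purified) captured on an immobilized anti-human IgG Fc antibody on CM5 chip; reference surface prepared in parallel.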

Kd [µM]	Structure (SMILES)
5	CC(=O)N[C@H]1[C@H]([C@@H](O)[C@H](O)CNC(=O)c2ccccc2)O[C@@](O[C@H]2[C@@H](O)[C@@H](CO)O[C@@H](O[C@@H]3CCO[C@H](COCc4ccc(-c5ccccc5)cc4)[C@@H]3O)[C@@H]2O)(C(=O)O)C[C@@H]1O
32.6	CC(=O)N[C@H]1[C@H]([C@@H](O)[C@H](O)CNC(=O)c2ccccc2)O[C@@](O[C@H]2[C@@H](O)[C@@H](CO)O[C@@H](O[C@H]3[C@@H](O)[C@@H](CO)O[C@@H](OCC[Si](C)(C)C)[C@@H]3O)[C@@H]2O)(C(=O)O)C[C@@H]1O
2.83	CC(=O)N[C@H]1[C@H]([C@@H](O)[C@H](O)CNC(=O)c2ccc(Cl)cc2)O[C@@](O[C@H]2[C@@H](O)[C@@H](CO)O[C@@H](O[C@@H]3CCO[C@H](COCc4ccc(-c5ccccc5)cc4)[C@@H]3O)[C@@H]2O)(C(=O)O)C[C@@H]1O

target: T2, Myelin-associated glycoprotein (Homo sapiens) (UniProt P20916); test: Inhibition of human IgG Fc-domain tagged MAG N-terminal domain expressed in CHO cells assessed as relative inhibition potency by hapten inhibition assay relative to (2R,4S,5R,6R)-5-acetamido-2-(((2R,3R,4R,5R,6R)-5-acetamido-4-((2R,3R,4S,5S,6R)-4-((2S,4S,5R)-5-acetamido-2-carboxy-4-hydroxy-6-((1S,2S)-1,2,3-trihydroxypropyl)tetrahydro-2H-pyran-2-yloxy)-3,5-dihydroxy-6-(hydroxymethyl)tetrahydro-2H-pyran-2-yloxy)-3-hydroxy-6-(2-(trimethylsilyl)ethoxy)tetrahydro-2H-pyran-2-yl)methoxy)-4-hydroxy-6-((1S,2R)-1,2,3-trihydroxypropyl)tetrahydro-2H-pyran-2-carboxylic acid; type: cell-based
T2 sequence (whole entry): T1 sequence (P20916 whole entry)
Summary of the method: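 Hapten inhibition: oligosaccharide added to wells with immobilized Neu5Ac, then Fc-MAGd1-3 precomplexed with alkaline phosphatase-labelled anti-Fc antibody; overnight at 4 °C, washed, bound MAG read by initial rate of fluorescein release from fluorescein diphosphate. IC50 from at least eight concentrations, at least three independent titrations; rIP calculated against the reference compound included in each test.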

Ratio IC50	Structure (SMILES)
314	CC(=O)N[C@H]1[C@H]([C@@H](O)[C@H](O)CNC(=O)c2ccccc2)O[C@@](O[C@H]2[C@@H](O)[C@@H](CO)O[C@@H](O[C@@H]3CCO[C@H](COCc4ccc(-c5ccccc5)cc4)[C@@H]3O)[C@@H]2O)(C(=O)O)C[C@@H]1O
0.59	CC(=O)N[C@H]1[C@H]([C@@H](O)[C@H](O)CO)O[C@@](O[C@H]2[C@@H](O)[C@@H](CO)O[C@@H](O[C@@H]3CCO[C@H](COCc4ccccc4)[C@@H]3O)[C@@H]2O)(C(=O)O)C[C@@H]1O
0.26	CC(=O)N[C@H]1[C@H](OCC[Si](C)(C)C)O[C@H](CO)[C@H](O)[C@@H]1O[C@@H]1O[C@H](CO)[C@H](O)[C@H](O[C@]2(C(=O)O)C[C@H](O)[C@@H](NC(C)=O)[C@H]([C@@H](O)[C@H](O)CO)O2)[C@H]1O
61.5	CC(=O)N[C@H]1[C@H]([C@@H](O)[C@H](O)CNC(=O)c2ccccc2)O[C@@](O[C@H]2[C@@H](O)[C@@H](CO)O[C@@H](O[C@H]3[C@@H](O)[C@@H](CO)O[C@@H](OCC[Si](C)(C)C)[C@@H]3O)[C@@H]2O)(C(=O)O)C[C@@H]1O
1.24	CC(=O)N[C@H]1[C@H]([C@@H](O)[C@H](O)CO)O[C@@](O[C@H]2[C@@H](O)[C@@H](CO)O[C@@H](O[C@@H]3CCO[C@H](CO[C@@H](C)C(=O)O)[C@@H]3O)[C@@H]2O)(C(=O)O)C[C@@H]1O
0.3	CC(=O)N[C@H]1[C@H]([C@@H](O)[C@H](O)CO)O[C@@](O[C@H]2[C@@H](O)[C@@H](CO)O[C@@H](O[C@H]3[C@@H](O)[C@@H](CO)O[C@@H](OCC[Si](C)(C)C)[C@@H]3O)[C@@H]2O)(C(=O)O)C[C@@H]1O
0.3	CC(=O)N[C@H]1[C@H]([C@@H](O)[C@H](O)CO)O[C@@](OC[C@H]2O[C@@H](OCC[Si](C)(C)C)[C@H](O)[C@@H](O[C@@H]3O[C@H](CO)[C@H](O)[C@H](O[C@]4(C(=O)O)C[C@H](O)[C@@H](NC(C)=O)[C@H]([C@@H](O)[C@H](O)CO)O4)[C@H]3O)[C@H]2O)(C(=O)O)C[C@@H]1O
0.17	CC(=O)N[C@H]1[C@H](OCC[Si](C)(C)C)O[C@H](CO[C@H](C)C(=O)O)[C@H](O)[C@@H]1O[C@@H]1O[C@H](CO)[C@H](O)[C@H](O[C@]2(C(=O)O)C[C@H](O)[C@@H](NC(C)=O)[C@H]([C@@H](O)[C@H](O)CO)O2)[C@H]1O
0.31	CC(=O)N[C@H]1[C@H](OCC[Si](C)(C)C)O[C@H](CO[C@@H](C)C(=O)O)[C@H](O)[C@@H]1O[C@@H]1O[C@H](CO)[C@H](O)[C@H](O[C@]2(C(=O)O)C[C@H](O)[C@@H](NC(C)=O)[C@H]([C@@H](O)[C@H](O)CO)O2)[C@H]1O
0.4	CC(=O)N[C@H]1[C@H](OCC[Si](C)(C)C)O[C@H](CO[C@@H](Cc2ccccc2)C(=O)O)[C@H](O)[C@@H]1O[C@@H]1O[C@H](CO)[C@H](O)[C@H](O[C@]2(C(=O)O)C[C@H](O)[C@@H](NC(C)=O)[C@H]([C@@H](O)[C@H](O)CO)O2)[C@H]1O
1.25	CC(=O)N[C@H]1[C@H]([C@@H](O)[C@H](O)CO)O[C@@](O[C@H]2[C@@H](O)[C@@H](CO)O[C@@H](O[C@@H]3CCO[C@H](COCc4ccc(-c5ccccc5)cc4)[C@@H]3O)[C@@H]2O)(C(=O)O)C[C@@H]1O
0.98	CC(=O)N[C@H]1[C@H]([C@@H](O)[C@H](O)CO)O[C@@](O[C@H]2[C@@H](O)[C@@H](CO)O[C@@H](O[C@@H]3CCO[C@H](CO[C@H](C)C(=O)O)[C@@H]3O)[C@@H]2O)(C(=O)O)C[C@@H]1O
0.4	CC(=O)N[C@H]1[C@H]([C@@H](O)[C@H](O)CO)O[C@@](O[C@H]2[C@@H](O)[C@@H](CO)O[C@@H](O[C@@H]3CCO[C@H](CO[C@@H](Cc4ccccc4)C(=O)O)[C@@H]3O)[C@@H]2O)(C(=O)O)C[C@@H]1O
377	CC(=O)N[C@H]1[C@H]([C@@H](O)[C@H](O)CNC(=O)c2ccc(Cl)cc2)O[C@@](O[C@H]2[C@@H](O)[C@@H](CO)O[C@@H](O[C@@H]3CCO[C@H](COCc4ccc(-c5ccccc5)cc4)[C@@H]3O)[C@@H]2O)(C(=O)O)C[C@@H]1O
0.76	CC(=O)N[C@H]1[C@H]([C@@H](O)[C@H](O)CO)O[C@@](O[C@H]2[C@@H](O)[C@@H](CO)O[C@@H](O[C@@H]3CCO[C@H](CO)[C@@H]3O)[C@@H]2O)(C(=O)O)C[C@@H]1O
